# Data reported in ChEMBL document CHEMBL5058577, “EUbOPEN Chemogenomics Library 2 (Multiplex)” (2022).
# Tested on: HEK-293T
# Experiment: Multiplex assay against HEK293T
# Format: toxicity, cell-based
# Conditions: human
# Outline: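 Four dyes were applied at seeding to live cells: Hoechst33342, BioTracker Green Microtubule Cytoskeleton Dye, MitoTracker Red and Annexin V Alexa Fluor 680. Imaging after compound addition used a CQ1 microscope at 37°C and 5% CO2. CellPathfinder machine-learning gating then sorted cells into Hoechst high-intensity objects or normal cells, normal cells into healthy, pyknosed or fragmented nuclei, and pyknosed cells into mitotic or apoptotic, with tubulin, mitochondrial-mass and membrane-permeability phenotypes given as per cents of healthy-nucleus cells.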
# [1] = 12 h, 1 µM, compound concentration 1 uM, replicate 1
# [2] = 12 h, 1 µM, compound concentration 1 uM, replicate 2
# [3] = 12 h, 10 µM, compound concentration 10 uM, replicate 1
# [4] = 12 h, 10 µM, compound concentration 10 uM, replicate 2
# [5] = 24 h, 1 µM, compound concentration 1 uM, replicate 1
# [6] = 24 h, 1 µM, compound concentration 1 uM, replicate 2
# [7] = 24 h, 10 µM, compound concentration 10 uM, replicate 1
# [8] = 24 h, 10 µM, compound concentration 10 uM, replicate 2
# [9] = 48 h, 1 µM, compound concentration 1 uM, replicate 1
# [10] = 48 h, 1 µM, compound concentration 1 uM, replicate 2
# [11] = 48 h, 10 µM, compound concentration 10 uM, replicate 1
# [12] = 48 h, 10 µM, compound concentration 10 uM, replicate 2
smiles,measurement,setting,value
CC(C)COc1ccc(CNC(=O)N(Cc2ccc(F)cc2)C2CCN(C)CC2)cc1 [PIMAVANSERIN],Population Apoptotic (%),[1],39%
same,Population Fragmented Nuclei (%),[1],5%
same,Population Healthy Nuclei (%),[1],82%
same,Population Hoechst High Intensity Objects (%),[1],6%
same,Population Membrane Permeable-Phenotype (%),[1],0%
same,Population Mitochondria Different-Phenotype (%),[1],50%
same,Population Mitotic Cells (%),[1],60%
same,Population Normal (%),[1],93%
same,Population Pyknosed Nuclei (%),[1],11%
same,Population Tubulin-Different-Phenotype (%),[1],49%
same,Total Cell Count,[1],430
same,Population Apoptotic (%),[2],54%
same,Population Fragmented Nuclei (%),[2],7%
same,Population Healthy Nuclei (%),[2],74%
same,Population Hoechst High Intensity Objects (%),[2],11%
same,Population Mitochondria Different-Phenotype (%),[2],68%
same,Population Mitotic Cells (%),[2],46%
same,Population Normal (%),[2],88%
same,Population Pyknosed Nuclei (%),[2],18%
same,Population Tubulin-Different-Phenotype (%),[2],35%
same,Total Cell Count,[2],311
same,Population Apoptotic (%),[3],62%
same,Population Fragmented Nuclei (%),[3],10%
same,Population Healthy Nuclei (%),[3],60%
same,Population Hoechst High Intensity Objects (%),[3],19%
same,Population Membrane Permeable-Phenotype (%),[3],0%
same,Population Mitochondria Different-Phenotype (%),[3],89%
same,Population Mitotic Cells (%),[3],37%
same,Population Normal (%),[3],80%
same,Population Pyknosed Nuclei (%),[3],28%
same,Population Tubulin-Different-Phenotype (%),[3],81%
same,Total Cell Count,[3],285
same,Population Apoptotic (%),[4],79%
same,Population Fragmented Nuclei (%),[4],7%
same,Population Healthy Nuclei (%),[4],64%
same,Population Hoechst High Intensity Objects (%),[4],25%
same,Population Mitochondria Different-Phenotype (%),[4],87%
same,Population Mitotic Cells (%),[4],20%
same,Population Normal (%),[4],74%
same,Population Pyknosed Nuclei (%),[4],27%
same,Population Tubulin-Different-Phenotype (%),[4],66%
same,Total Cell Count,[4],237
same,Population Apoptotic (%),[5],33%
same,Population Fragmented Nuclei (%),[5],9%
same,Population Healthy Nuclei (%),[5],77%
same,Population Hoechst High Intensity Objects (%),[5],6%
same,Population Membrane Permeable-Phenotype (%),[5],2%
same,Population Mitochondria Different-Phenotype (%),[5],42%
same,Population Mitotic Cells (%),[5],66%
same,Population Normal (%),[5],93%
same,Population Pyknosed Nuclei (%),[5],13%
same,Population Tubulin-Different-Phenotype (%),[5],40%
same,Total Cell Count,[5],553
same,Population Apoptotic (%),[6],48%
same,Population Fragmented Nuclei (%),[6],4%
same,Population Healthy Nuclei (%),[6],82%
same,Population Hoechst High Intensity Objects (%),[6],8%
same,Population Membrane Permeable-Phenotype (%),[6],0%
same,Population Mitochondria Different-Phenotype (%),[6],55%
same,Population Mitotic Cells (%),[6],51%
same,Population Normal (%),[6],91%
same,Population Pyknosed Nuclei (%),[6],12%
same,Population Tubulin-Different-Phenotype (%),[6],30%
same,Total Cell Count,[6],394
same,Population Apoptotic (%),[7],81%
same,Population Fragmented Nuclei (%),[7],10%
same,Population Healthy Nuclei (%),[7],57%
same,Population Hoechst High Intensity Objects (%),[7],27%
same,Population Membrane Permeable-Phenotype (%),[7],0%
same,Population Mitochondria Different-Phenotype (%),[7],94%
same,Population Mitotic Cells (%),[7],18%
same,Population Normal (%),[7],72%
same,Population Pyknosed Nuclei (%),[7],31%
same,Population Tubulin-Different-Phenotype (%),[7],77%
same,Total Cell Count,[7],285
same,Population Apoptotic (%),[8],84%
same,Population Fragmented Nuclei (%),[8],12%
same,Population Healthy Nuclei (%),[8],54%
same,Population Hoechst High Intensity Objects (%),[8],34%
same,Population Mitochondria Different-Phenotype (%),[8],100%
same,Population Mitotic Cells (%),[8],15%
same,Population Normal (%),[8],65%
same,Population Pyknosed Nuclei (%),[8],32%
same,Population Tubulin-Different-Phenotype (%),[8],69%
same,Total Cell Count,[8],215
same,Population Apoptotic (%),[9],27%
same,Population Fragmented Nuclei (%),[9],13%
same,Population Healthy Nuclei (%),[9],77%
same,Population Hoechst High Intensity Objects (%),[9],5%
same,Population Membrane Permeable-Phenotype (%),[9],1%
same,Population Mitochondria Different-Phenotype (%),[9],31%
same,Population Mitotic Cells (%),[9],72%
same,Population Normal (%),[9],94%
same,Population Pyknosed Nuclei (%),[9],8%
same,Population Tubulin-Different-Phenotype (%),[9],33%
same,Total Cell Count,[9],869
same,Population Apoptotic (%),[10],48%
same,Population Fragmented Nuclei (%),[10],9%
same,Population Healthy Nuclei (%),[10],84%
same,Population Membrane Permeable-Phenotype (%),[10],0%
same,Population Mitochondria Different-Phenotype (%),[10],33%
same,Population Mitotic Cells (%),[10],51%
same,Population Pyknosed Nuclei (%),[10],6%
same,Population Tubulin-Different-Phenotype (%),[10],21%
same,Total Cell Count,[10],601
same,Population Apoptotic (%),[11],75%
same,Population Fragmented Nuclei (%),[11],29%
same,Population Healthy Nuclei (%),[11],30%
same,Population Hoechst High Intensity Objects (%),[11],52%
same,Population Membrane Permeable-Phenotype (%),[11],0%
same,Population Mitochondria Different-Phenotype (%),[11],88%
same,Population Mitotic Cells (%),[11],24%
same,Population Normal (%),[11],47%
same,Population Pyknosed Nuclei (%),[11],40%
same,Population Tubulin-Different-Phenotype (%),[11],58%
same,Total Cell Count,[11],235
same,Population Apoptotic (%),[12],61%
same,Population Fragmented Nuclei (%),[12],31%
same,Population Hoechst High Intensity Objects (%),[12],60%
same,Population Mitochondria Different-Phenotype (%),[12],92%
same,Population Mitotic Cells (%),[12],38%
same,Population Normal (%),[12],40%
same,Population Pyknosed Nuclei (%),[12],37%
same,Population Tubulin-Different-Phenotype (%),[12],64%
same,Total Cell Count,[12],205
